Test results reported in ChEMBL document CHEMBL3758073, “Synthesis and Biochemical Evaluation of 3-Phenoxy-1,4-diarylazetidin-2-ones as Tubulin-Targeting Antitumor Agents” (J Med Chem, 2016).
Calls of active or inactive are those of the source. No cut-off for these calls is given here.

Key:
[1] = tested on: MCF7; experiment: Induction of cell cycle arrest in human MCF7 cells assessed as accumulation at G2/M phase at 50 nM after 24 hrs by propidium iodide staining based flow cytometric analysis (reference value: 25%); format: functional
[2] = Toxicity in ip dosed athymic nude mouse; format: organism-based; conditions: in vivo
[3] = Antiproliferative activity against human NCI60 cells by SRB assay; format: functional
Method in brief: (§1)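 NCI panel of 56 cell lines (MCF-7 included), run after an initial single-dose 10 μM screen. Five-dose testing used a sulphorhodamine B protein-staining read-out. GI50 (50% growth inhibition) and LC50 (50% lethal concentration) were derived for each line, and a mean GI50 was taken across the panel.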

[4] = tested on: MCF7; experiment: Antiproliferative activity against human MCF7 cells assessed as cell viability pre-incubated for 24 hrs with CO2 followed by compound addition after 72 hrs by MTT assay; format: functional, cell-based
Method in brief: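 MCF-7 grown in Eagle's MEM with 10% FBS, 2 mM L-glutamine, penicillin/streptomycin and 1% non-essential amino acids. Cells seeded at 2.5 x 10⁴ cells/mL, 24 h at 37 °C, then dosed from ethanol stocks over 1 nM–100 µM (vehicle 1% v/v ethanol) for 72 h. MTT at 1 mg/mL final, 2 h in the dark, DMSO solubilisation. Viability set against untreated controls; IC50 is the mean of three experiments in triplicate.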

[5] = tested on: MCF7; experiment: Induction of apoptosis in human MCF7 cells assessed as accumulation at sub-G0/G1 level at 50 nM after 72 hrs by propidium iodide staining based flow cytometric analysis (reference value: 4%); format: functional
[6] = Antiproliferative activity against human MDA-MB-321 cells assessed as cell viability after 72 hrs by MTT assay; format: functional, cell-based
Method in brief: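 MDA-MB-231 cells kept in DMEM with 10% FBS, 2 mM L-glutamine and penicillin/streptomycin. Seeded at 2.5 x 10⁴ cells/mL, 24 h at 37 °C, then exposed for 72 h to 1 nM–100 µM from ethanol stocks (1% v/v ethanol vehicle). MTT added at 1 mg/mL final for 2 h in the dark, DMSO solubilisation, absorbance read, viability relative to untreated controls.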

[7] = tested on: MCF7; experiment: Inhibition of tubulin polymerization in human MCF7 cells assessed as loss of microtubules formation at 100 nM incubated for 16 hrs by FITC-DAPI staining based confocal microscopic analysis; format: functional, cell-based
Method in brief: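 MCF-7 seeded at 1×10^5 cells/ml on chamber glass slides and treated 16 h with paclitaxel (1 μM), test agent (100 nM) or vehicle (1% v/v ethanol). Fixed 20 min in 4% paraformaldehyde, permeabilised in 0.5% Triton X-100, blocked in 5% BSA. Stained with anti-α-tubulin–FITC (DM1A, 1:100, 2 h rt) and Alexa Fluor 488, DAPI counterstain. Imaged by confocal microscopy; three independent occasions.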

[8] = tested on: MCF7; experiment: Induction of cell cycle arrest in human MCF7 cells assessed as accumulation at G2/M phase at 50 nM after 48 hrs by propidium iodide staining based flow cytometric analysis (reference value: 25%); format: functional
[9] = tested on: MCF7; experiment: Binding affinity to beta-Tubulin in human MCF7 cells assessed as inhibition of protein-EBI adduct formation at Cys239 and Cys354 at 10 uM pre-incubated for 2 hrs followed by EBI addition after 1.5 hrs by Western blot analysis; format: cell-based
Method in brief: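 MCF-7 seeded at 5×10^4 cells/well and incubated overnight. Treated 2 h with test agent at 10 μM or with vehicle (0.1% v/v ethanol), then with N,N'-ethylene-bis(iodoacetamide) for a further 1.5 h. Cells washed in ice-cold PBS and lysed in Laemmli buffer. SDS-PAGE, PVDF transfer and β-tubulin immunoblot to detect the faster-migrating β-tubulin–EBI adduct. Three independent experiments.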

[10] = Antitumor activity against human UACC62 cells xenografted in athymic nude mouse assessed as reduction in tumor cell growth at 37.5 mg/kg, ip by hollow fiber assay; format: functional; conditions: UACC-62, ip, read-out: TGI
[11] = tested on: MCF7; experiment: Cytotoxicity against human MCF7 cells assessed as induction of cell death at 10 uM after 72 hrs by LDH assay; format: cell-based; conditions: mcf7, 72 h
Method in brief: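 Cell death in MCF-7 measured by LDH release. Seeding and dosing as for the MTT assay; after 72 h, lysis solution added to blank wells for 1 h to give 100% death. Supernatant mixed with substrate (INT to formazan) for 30 min at rt in the dark, then stopped and read at 490 nm. Percentage cell death reported at 10 μM; assays in triplicate.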

[12] = Half life of the compound in pH 7.4 after 3 to 24 hrs by HPLC; format: physicochemical
Method in brief: (§2)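 10 mg compound was dissolved in 10 ml mobile phase as stock. 200 µL stock was diluted into 9.8 mL phosphate buffer (pH 4, 7.4 or 9, British Pharmacopeia 2010) and injected immediately. Samples were analysed at t=0, then every 3 h to 24 h, by reverse-phase C8 HPLC: acetonitrile:water 50:50, 1 ml/min, 254 nm detection. Half-life was derived from these runs.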

[13] = target: Tubulin (Sus scrofa) (UniProt P02554+P02550); experiment: Inhibition of porcine tubulin polymerization assessed as inhibition of tubulin assembly Vmax rate at 10 uM by spectrophotometric analysis; format: protein assay
Method in brief: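 Tubulin polymerisation kit (>97% pure porcine tubulin, OD-based). Tubulin plus GTP at 37 °C with test agent at 10 μM final; 1% v/v ethanol as vehicle. A340 read every 30 s for 60 min at 37 °C. Fold change in Vmax calculated relative to vehicle; mean of three separate experiments.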

[14] = Half life of the compound in pH 4 after 3 to 24 hrs by HPLC; format: physicochemical; method in brief: as §2
[15] = Half life of the compound in pH 9 after 3 to 24 hrs by HPLC; format: physicochemical; method in brief: as §2
[16] = tested on: MCF7; experiment: Antiproliferative activity against human MCF7 cells by SRB assay; format: functional; method in brief: as §1
[17] = tested on: MCF7; experiment: Induction of apoptosis in human MCF7 cells assessed as accumulation at sub-G0/G1 level at 100 nM after 72 hrs by propidium iodide staining based flow cytometric analysis (reference value: 4%); format: functional
[18] = target: Tubulin (Homo sapiens) (UniProt P68371+Q9H4B7+P0DPH7+P68366+Q13509+Q71U36+P04350+Q3ZCM7+P07437+P68363+Q9BQE3+Q6PEY2+Q13885+Q9BVA1+Q9BUF5); experiment: Inhibition of tubulin polymerization in human MCF7 cells assessed as induction of microtubules bundles formation at 1 uM incubated for 16 hrs by FITC-DAPI staining based confocal microscopic analysis; format: cell-based

Chain of Tubulin (Sus scrofa) (P02550 whole entry, looked up): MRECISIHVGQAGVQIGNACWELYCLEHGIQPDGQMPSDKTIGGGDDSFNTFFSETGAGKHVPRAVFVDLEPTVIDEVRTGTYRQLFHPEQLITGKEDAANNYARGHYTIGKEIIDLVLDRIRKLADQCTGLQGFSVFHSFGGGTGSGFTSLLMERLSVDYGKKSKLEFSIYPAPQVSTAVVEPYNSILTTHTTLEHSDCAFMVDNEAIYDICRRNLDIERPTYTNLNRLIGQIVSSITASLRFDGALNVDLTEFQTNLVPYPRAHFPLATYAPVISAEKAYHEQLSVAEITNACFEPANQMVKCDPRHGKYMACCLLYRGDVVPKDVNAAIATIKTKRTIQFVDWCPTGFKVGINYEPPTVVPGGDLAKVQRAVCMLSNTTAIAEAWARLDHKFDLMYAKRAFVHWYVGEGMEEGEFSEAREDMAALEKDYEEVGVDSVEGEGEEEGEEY
Chain of Tubulin (Sus scrofa) (P02554 whole entry, looked up): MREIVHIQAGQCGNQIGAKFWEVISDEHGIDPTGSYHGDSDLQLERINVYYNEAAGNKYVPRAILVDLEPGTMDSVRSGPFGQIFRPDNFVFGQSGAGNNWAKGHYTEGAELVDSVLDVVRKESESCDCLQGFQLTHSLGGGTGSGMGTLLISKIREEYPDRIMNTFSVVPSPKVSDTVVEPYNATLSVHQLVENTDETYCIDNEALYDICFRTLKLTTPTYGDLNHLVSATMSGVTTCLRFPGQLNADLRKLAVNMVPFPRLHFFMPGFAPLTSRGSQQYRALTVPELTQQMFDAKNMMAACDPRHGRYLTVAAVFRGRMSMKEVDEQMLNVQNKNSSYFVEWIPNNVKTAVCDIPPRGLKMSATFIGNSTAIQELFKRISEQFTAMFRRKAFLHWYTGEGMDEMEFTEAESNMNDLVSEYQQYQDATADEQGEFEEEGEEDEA

Structure (SMILES) | Activity [1] | MTD [2] | GI50 [3] | IC50 [4] | Activity [5] | IC50 [6] | inhibition [7] | Activity [8] | Activity [9] | inhibition in vivo at 37.5 mg/kg [10] | Activity [11] | half-life [12] | fold change (FC) [13] | half-life [14] | half-life [15] | GI50 [16] | Activity [17] | inhibition [18]
COc1ccc([C@@H]2[C@@H](Oc3ccccc3)C(=O)N2c2cc(OC)c(OC)c(OC)c2)cc1N (relative stereo) | 57% | 100 mg/kg | 22.4 nM | 13 nM | 35% | 15 nM | Active | 73% | Active | 50% | 10.2% | > 24 h | 1.8 | 18 h | 18 h | < 10 nM | – | –
COc1ccc([C@@H]2[C@H](Oc3ccccc3)C(=O)N2c2cc(OC)c(OC)c(OC)c2)cc1O (relative stereo) | – | – | 1450 nM | 383 nM | – | – | – | – | – | – | 2.8% | – | 1.1 | – | – | 360 nM | – | –
COc1ccc(/C=C\c2cc(OC)c(OC)c(OC)c2)cc1O [COMBRETASTATIN A4] | – | – | – | 3.9 nM | – | – | Active | – | Active | – | 5.5% | – | 6 | – | – | – | – | –
COc1ccc([C@@H]2[C@@H](Oc3ccccc3)C(=O)N2c2cc(OC)c(OC)c(OC)c2)cc1O (relative stereo) | – | – | – | 38 nM | – | – | – | – | – | – | 29% | 8 h | 3.2 | 12 h | 11 h | – | 34% | –
CC(=O)O[C@H]1C(=O)[C@@]2(C)[C@H]([C@H](OC(=O)c3ccccc3)[C@]3(O)C[C@H](OC(=O)[C@H](O)[C@@H](NC(=O)c4ccccc4)c4ccccc4)C(C)=C1C3(C)C)[C@]1(OC(C)=O)CO[C@@H]1C[C@@H]2O | – | – | – | – | – | – | – | – | – | – | – | – | – | – | – | – | – | Active
